Calls of active or inactive are those of the source. The calls are words filed in the database; no cut-off is given here.
What was measured:
[1] = target: T1, Polyunsaturated fatty acid lipoxygenase ALOX15 (Homo sapiens) (UniProt P16050); assay: Activation of 15-LOX in human whole blood assessed as increase in 15-HETE production at 100 uM pre-incubated for 20 mins before stimulation with LPS and A23187 for 120 mins by LC-MS/MS method; type: tissue-based
T1 sequence (whole entry): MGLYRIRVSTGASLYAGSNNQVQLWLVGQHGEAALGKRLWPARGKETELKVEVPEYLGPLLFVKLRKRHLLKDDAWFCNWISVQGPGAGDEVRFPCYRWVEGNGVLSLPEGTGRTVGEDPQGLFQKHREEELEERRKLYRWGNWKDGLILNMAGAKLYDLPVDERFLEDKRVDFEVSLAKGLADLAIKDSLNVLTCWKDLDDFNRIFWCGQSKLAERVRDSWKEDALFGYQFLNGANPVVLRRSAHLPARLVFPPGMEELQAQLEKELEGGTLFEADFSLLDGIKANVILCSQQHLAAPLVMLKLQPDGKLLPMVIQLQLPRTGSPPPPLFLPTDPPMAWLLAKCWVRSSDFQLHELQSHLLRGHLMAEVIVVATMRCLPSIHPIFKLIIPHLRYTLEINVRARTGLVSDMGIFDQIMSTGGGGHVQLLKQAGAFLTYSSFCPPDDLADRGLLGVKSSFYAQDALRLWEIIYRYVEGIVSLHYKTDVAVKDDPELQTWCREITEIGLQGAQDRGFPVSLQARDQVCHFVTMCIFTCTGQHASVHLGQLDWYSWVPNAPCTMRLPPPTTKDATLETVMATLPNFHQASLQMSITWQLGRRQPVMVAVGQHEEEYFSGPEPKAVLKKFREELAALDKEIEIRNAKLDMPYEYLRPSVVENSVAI
How it was run: (§1)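 Human blood preincubated 20 min at 37 °C with DMSO vehicle or compound in DMSO. LPS added at 100 μg/mL for 24 h at 37 °C, then A23187 at 20 μg/mL final. Samples frozen in liquid nitrogen at time points, lysed by freeze–thaw, with PGB2 internal standard. Analysed by C18 LC-MRM MS, negative ion. Change = control-normalized concentration minus 1, ×100%; 120 min value from AUC.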

[2] = target: T1, Polyunsaturated fatty acid lipoxygenase ALOX15 (Homo sapiens); assay: Activation of 15-LOX in human whole blood assessed as increase in 15-HETE production at 100 uM pre-incubated for 20 mins before stimulation with LPS and A23187 for 120 mins in presence of 0.16 to 20 uM 5-LOX inhibitor Zileuton by LC-MS/MS method; type: tissue-based; how it was run: as §1
[3] = target: T1, Polyunsaturated fatty acid lipoxygenase ALOX15 (Homo sapiens); assay: Activation of wild-type His6-tagged human 15-LOX expressed in Escherichia coli Rosetta DE3 assessed as 15-HpETE formation at 40 uM pre-incubated for 1 min before arachidonic acid substrate addition by cell free assay
Blood = assay: Reduction in TXB2 in production in human whole blood at 100 uM pre-incubated for 20 mins before stimulation with LPS and A23187 for 120 mins by LC-MS/MS method; type: functional; parameters: scale not given: the % may be the effect or the level left; how it was run: as §1
[4] = target: T1, Polyunsaturated fatty acid lipoxygenase ALOX15 (Homo sapiens); assay: Activation of 15-LOX in human whole blood assessed as increase in 13-HODE production at 100 uM pre-incubated for 20 mins before stimulation with LPS and A23187 for 120 mins by LC-MS/MS method; type: tissue-based; how it was run: as §1
[5] = target: T1, Polyunsaturated fatty acid lipoxygenase ALOX15 (Homo sapiens); assay: Activation of 15-LOX in human whole blood assessed as increase in 15-HETE production at 100 uM pre-incubated for 20 mins before stimulation with LPS and A23187 for 120 mins in presence of 2 uM […] inhibitor Zileuton by LC-MS/MS method; type: tissue-based; how it was run: as §1
[6] = target: Prostaglandin G/H synthase 1 (Homo sapiens) (UniProt P23219); assay: Inhibition of COX1 (unknown origin) assessed as reduction in PGG2 to PGH2 conversion by measuring N,N,N',N'-tetramethyl-p-phenylenediamine oxidation at 100 uM by spectrophotometry
[7] = target: T2, Polyunsaturated fatty acid 5-lipoxygenase (Homo sapiens) (UniProt P09917); assay: Inhibition of human 5-LOX expressed in Escherichia coli BL21-DE3 of assessed as reduction in H2DCFDA oxidation at 100 uM using arachidonic acid substrate incubated for 5 mins by fluorescence spectrophotometry
T2 sequence (whole entry): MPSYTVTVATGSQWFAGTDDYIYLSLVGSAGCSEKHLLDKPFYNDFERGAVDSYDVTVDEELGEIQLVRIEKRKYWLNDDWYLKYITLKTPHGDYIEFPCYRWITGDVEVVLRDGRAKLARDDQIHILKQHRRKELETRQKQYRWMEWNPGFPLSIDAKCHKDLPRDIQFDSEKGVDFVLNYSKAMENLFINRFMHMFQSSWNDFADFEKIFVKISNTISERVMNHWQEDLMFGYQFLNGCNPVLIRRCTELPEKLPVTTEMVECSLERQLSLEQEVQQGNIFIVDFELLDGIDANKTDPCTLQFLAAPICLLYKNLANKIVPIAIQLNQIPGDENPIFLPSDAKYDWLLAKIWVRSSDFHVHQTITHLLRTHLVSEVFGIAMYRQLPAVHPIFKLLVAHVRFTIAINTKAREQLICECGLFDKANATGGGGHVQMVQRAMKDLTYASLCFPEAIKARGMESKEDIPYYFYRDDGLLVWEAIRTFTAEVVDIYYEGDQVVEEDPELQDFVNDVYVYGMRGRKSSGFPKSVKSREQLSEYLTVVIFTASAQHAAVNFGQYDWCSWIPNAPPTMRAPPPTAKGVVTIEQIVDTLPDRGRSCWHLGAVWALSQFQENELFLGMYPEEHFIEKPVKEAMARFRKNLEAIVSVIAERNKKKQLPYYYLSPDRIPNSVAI
How it was run: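 Human 5-LOX activity followed as AA-driven oxidation of H2DCFDA to fluorescent dichlorofluorescein (ex 500/em 520 nm), recorded for 5 min. Compound handled as in the 15-LOX assay.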

[8] = target: T1, Polyunsaturated fatty acid lipoxygenase ALOX15 (Homo sapiens); assay: Activation of 15-LOX in human PMN assessed as 5-HETE production at 6.2 to 40 uM pre-incubated for 15 mins before A23187, Ca2+ and Mg2+ stimulation for 1 hr by LC-MS method
How it was run: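 PMNs preincubated 15 min at 37 °C with compound or vehicle, then stimulated 1 h at 37 °C with 10 μM A23187 plus 2 mM Ca2+ and 2 mM Mg2+. Reactions stopped with cold methanol. Eicosanoids quantified by LC-MS.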

Chain of Prostaglandin G/H synthase 1 (Homo sapiens) (P23219 whole entry): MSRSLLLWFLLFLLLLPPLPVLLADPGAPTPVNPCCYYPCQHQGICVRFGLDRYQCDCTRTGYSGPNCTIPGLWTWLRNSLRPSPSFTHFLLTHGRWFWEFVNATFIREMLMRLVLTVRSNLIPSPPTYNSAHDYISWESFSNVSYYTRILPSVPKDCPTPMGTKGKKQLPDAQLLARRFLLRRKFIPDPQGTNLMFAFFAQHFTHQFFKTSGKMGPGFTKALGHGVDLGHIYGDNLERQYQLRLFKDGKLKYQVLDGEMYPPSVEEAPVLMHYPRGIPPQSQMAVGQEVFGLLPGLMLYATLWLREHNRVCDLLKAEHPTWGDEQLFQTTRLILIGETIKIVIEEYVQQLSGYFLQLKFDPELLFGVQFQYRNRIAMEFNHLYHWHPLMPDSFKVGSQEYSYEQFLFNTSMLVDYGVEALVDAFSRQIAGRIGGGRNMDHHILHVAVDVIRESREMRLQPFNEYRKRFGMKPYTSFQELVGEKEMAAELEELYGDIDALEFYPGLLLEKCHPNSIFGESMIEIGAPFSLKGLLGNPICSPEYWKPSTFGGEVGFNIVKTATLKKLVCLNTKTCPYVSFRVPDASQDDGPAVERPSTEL

Activity [1]: 33% | Activity [2]: Active | %max [3]: 85% | Activity [4]: 95% | Activity [5]: Active | inhibition [6]: < 5% | inhibition [7]: < 5% | Activity [8]: Active
Compound: CN1CCN(CC(=O)N2N=C3/C(=C/c4ccccc4)CCCC3C2c2ccccc2)CC1 (centres undefined)
Activity (Blood): 27%
